Laboratory results: ChEMBL document CHEMBL1143814, “Clinical and pharmacokinetic data support once-daily low-dose boosted saquinavir (1,200 milligrams saquinavir with 100 milligrams ritonavir) in treatment-naive or limited protease inhibitor-experienced human immunodeficiency virus-infected patients” (Antimicrob Agents Chemother, 2007)

What was measured:
Assay type in all cases: ADME, organism-based
[1] = AUC (0 to 24 hrs) in PBMC cellular compartment of HIV infected virological failure patient; set-up: time < 24 hr; conditions: human
Outline: (§1)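 PBMC drug levels, same once-daily saquinavir/ritonavir 1,200/100 mg regimen at steady state, same sampling times. PBMC were isolated from EDTA blood diluted 1:1 in PBS (pH 7.4) by Ficoll density centrifugation and washed twice in PBS. Pellet volume was taken as equal to its weight. Pellets were frozen at −70°C and assayed by HPLC-UV at 215 nm. Analysis was noncompartmental, with the terminal phase from the 12–24 h points.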

[2] = Cmin in PBMC cellular compartment of HIV infected virological failure patient after 24 hrs; conditions: human, read-out: Cmin; outline: as §1
[3] = Cmax in PBMC cellular compartment of HIV infected virological failure patient after 24 hrs; conditions: human; outline: as §1
Homo sapiens [4] = organism: Homo sapiens; test: Ratio of Cmax in PBMC cellular compartment to plasma in HIV infected virological failure patient
Outline: (§2)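 Steady-state study (≥1 month on once-daily saquinavir 1,200 mg + ritonavir 100 mg with two NRTIs). 24-h profile: blood drawn predose and at 2, 4, 6, 8, 12 and 24 h after supervised intake. Plasma was separated, and PBMC were isolated on a Ficoll gradient, weighed, and volume was taken as weight. Saquinavir was measured by HPLC-UV at 215 nm (LLOQ 40 ng/ml). Noncompartmental analysis was used, with terminal slope from the 12–24 h points. Ratio = intracellular/plasma.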

[5] = Elimination half life in PBMC cellular compartment of HIV infected patient after 24 hrs; conditions: human; outline: as §1
[6] = Ratio of AUC (0 to 24 hrs) in PBMC cellular compartment to plasma in HIV infected patient; conditions: human, read-out: AUC_ratio; outline: as §2
[7] = Elimination half life in HIV infected patient plasma after 24 hrs; conditions: human
Outline: (§3)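 Plasma PK at steady state (≥1 month) in HIV patients on once-daily saquinavir 1,200 mg plus ritonavir 100 mg and two NRTIs. EDTA blood was drawn predose and at 2, 4, 6, 8, 12 and 24 h after supervised intake, or as a single 24 ± 0.5 h trough. Plasma was stored at −70°C and assayed by HPLC-UV at 215 nm (LLOQ 40 ng/ml). Parameters were noncompartmental, with the terminal slope from the 12–24 h points.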

[8] = Elimination half life in HIV infected virological failure patient plasma after 24 hrs; conditions: human; outline: as §3
[9] = AUC (0 to 24 hrs) in PBMC cellular compartment of HIV infected patient after 24 hrs; set-up: time < 24 hr; conditions: human; outline: as §1
[10] = AUC (0 to 24 hrs) in HIV infected virological failure patient plasma; set-up: time < 24 hr; conditions: human; outline: as §2
[11] = Cmax in HIV infected patient plasma after 24 hrs; conditions: human; outline: as §3
Homo sapiens [12] = organism: Homo sapiens; test: Ratio of elimination half life in PBMC cellular compartment to plasma in HIV infected virological failure patient; outline: as §2
[13] = AUC (0 to 24 hrs) in HIV infected patient plasma after 24 hrs; set-up: time < 24 hr; conditions: human; outline: as §3
[14] = Cmin in HIV infected virological failure patient plasma after 24 hrs; conditions: human, read-out: Cmin; outline: as §3
[15] = Elimination half life in PBMC cellular compartment of HIV infected virological failure patient after 24 hrs; conditions: human; outline: as §1
[16] = Ratio of Cmin in PBMC cellular compartment to plasma in HIV infected virological failure patient; conditions: human, read-out: Cmin_ratio
Outline: (§4)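 Trough (Cmin) saquinavir was sampled at steady state on once-daily 1,200/100 mg saquinavir/ritonavir, either as the 24-h point of the full profile or as a single sample 24 ± 0.5 h postdose. Plasma and Ficoll-isolated PBMC (volume from weight) were assayed by HPLC-UV at 215 nm (LLOQ 40 ng/ml). Ratio = intracellular/plasma concentration.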

Homo sapiens [17] = organism: Homo sapiens; test: Ratio of Cmax in PBMC cellular compartment to plasma in HIV infected patient; outline: as §2
[18] = Ratio of Cmin in PBMC cellular compartment to plasma in HIV infected patient; conditions: human, read-out: Cmin_ratio; outline: as §4
[19] = Ratio of AUC (0 to 24 hrs) in PBMC cellular compartment to plasma in HIV infected virological failure patient; conditions: human, read-out: AUC_ratio; outline: as §2
Homo sapiens [20] = organism: Homo sapiens; test: Ratio of elimination half life in PBMC cellular compartment to plasma in HIV infected patient; outline: as §2
[21] = Cmax in HIV infected virological failure patient plasma after 24 hrs; conditions: human; outline: as §3
[22] = Cmin in HIV infected patient plasma after 24 hrs; conditions: human, read-out: Cmin; outline: as §3
[23] = in the assay text read “HIV infected patient” for “HIV infected virological failure patient”

`CC(C)(C)NC(=O)[C@@H]1C[C@@H]2CCCC[C@@H]2CN1C[C@@H](O)[C@H](Cc1ccccc1)NC(=O)[C@H](CC(N)=O)NC(=O)c1ccc2ccccc2n1` [SAQUINAVIR] showed an AUC(0-t) at 24 h [1] of 132000 ng·h/mL, a concentration at 24 h [2, 23] of 996 ng/mL and a concentration at 24 h [2] of 1220 ng/mL. For the same molecule, the Cmax [3] was 15200 ng/mL, the Cmax [3, 23] was 10100 ng/mL and the Cmax_ratio (Homo sapiens [4]) was 4.46 (null). It also gave a half-life [5] of 12.5 h, a Kp [6] of 2.75 and a half-life [7] of 8.25 h. For the same molecule, the half-life [8] was 8.51 h, the AUC(0-t) at 24 h [9] was 99500 ng·h/mL and the AUC(0-t) at 24 h [10] was 35300 ng·h/mL. The Cmax [11] was 3670 ng/mL, the t1/2_ratio (Homo sapiens [12]) was 1.5 and the AUC(0-t) at 24 h [13] was 34300 ng·h/mL. The concentration at 24 h [14] was 384 ng/mL, the half-life [15] was 10.9 h and the Kp [16] was 3.01. The Cmax_ratio (Homo sapiens [17]) was 2.75 (null), the Kp [18] was 2.39 and the Kp [19] was 3.53. It also gave a t1/2_ratio (Homo sapiens [20]) of 1.5, a Cmax [21] of 3320 ng/mL and a concentration at 24 h [22] of 431 ng/mL.
